Results on one molecule are retold here after ChEMBL document CHEMBL5108057, “Development of MAO-A and 5-HT2AR Dual Inhibitors with Improved Antidepressant Activity” (J Med Chem, 2022).

For data set [1], the species on record is Homo sapiens. Nature of the data set: Selectivity index, ratio of IC50 for inhibition of MAO-B (unknown origin) to IC50 for inhibition of MAO-A (unknown origin). A digest of the protocol:
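Amplex Red coupled assay. Test sample was preincubated with MAO-A or MAO-B at 37 °C for 15 min. p-Tyramine substrate working solution was added, with HRP converting the H2O2 formed to resorufin, for a further 15 min at 37 °C. Fluorescence read at Ex 545/Em 590 nm. […] SI = MAO-B IC50 / MAO-A IC50.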

Data set [2] is described as follows: Cytotoxicity against rat PC-12 cells assessed as reduction in cell growth measured after 48 hrs by MTT assay. Format: toxicity, cell-based. In short, it runs like this:
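MTT assay: PC12, SH-SY5Y or L02 cells at 5.0 × 10^3 per well were grown for 24 h, treated with compound dilutions from 10 mM DMSO stocks, and cultured 48 h. MTT was then added for 4 h at 37 °C, formazan dissolved in DMSO, and absorbance read at 570 nm. Viability is relative to blank control; IC50 from three repeats. Media contained 10% FBS.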

The subject of data set [3] is PC-12. Nature of the data set: Neurocytoprotective activity against CORT-induced damage in rat PC-12 cells at 0.5 to 4 uM measured after 24 hrs by MTT assay. Format: functional, cell-based. The conditions noted are these: dose 0.5-4 µM. In short, it runs like this:
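PC12 cells seeded at 5 × 10^4 cells/mL for 24 h. Medium was then replaced with compound (0.5–4.0 μM) plus 500 μM CORT (DMSO <1%) for 24 h. Viability was measured by MTT relative to the CORT model group.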
(Tetrazolium dyes change colour on reduction, which living cells bring about.)

For data set [4], the species on record is Danio rerio. Nature of the data set: Antidepressant activity in reserpine-induced zebrafish AB depression model assessed as decrease in immobility time at 0.1 to 1 uM pretreated for 40 mins with reserpine followed by compound addition and measured for 7 days by open field test. The class given is functional, organism-based. The conditions noted are these: dose 0.1-1 µM, time 7.0 day. A digest of the protocol: (§1)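 Zebrafish were exposed to 10 mg/L reserpine for 40 min. Compound (0.1, 0.5, 1 μM) or fluoxetine (1 μM) was given 24 h later for 7 days. Fish kept at 28.5 °C on a 14 h light/10 h dark cycle. Open-field and novel tank tests were video-tracked for distance, velocity, immobility and time in the top. Mean ± SD, n = 6.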

For data set [5], the species on record is Danio rerio. Nature of the data set: Antidepressant activity in reserpine-induced zebrafish AB depression model assessed as increase in distance traveled at 0.1 to 1 uM pretreated for 40 mins with reserpine followed by compound addition and measured for 7 days by open field test. The class given is functional, organism-based. The settings on record: dose 0.1-1 µM, time 7.0 day. In short, it runs like this:
as §1

For data set [6], the species on record is Danio rerio. Nature of the data set: Antidepressant activity in reserpine-induced zebrafish AB depression model assessed as fast travel at 0.1 to 1 uM pretreated for 40 mins with reserpine followed by compound addition and measured for 7 days by open field test. Format: functional, organism-based. The conditions noted are these: dose 0.1-1 µM, time 7.0 day. A digest of the protocol:
as §1

The species named for data set [7] is Danio rerio. Nature of the data set: Antidepressant activity in reserpine-induced zebrafish AB depression model assessed as improved locomotion at 0.1 to 1 uM pretreated for 40 mins with reserpine followed by compound addition and measured for 7 days by novel tank test. The class given is functional, organism-based. The settings on record: dose 0.1-1 µM, time 7.0 day. A digest of the protocol: as §1

The species entered for data set [8] is Danio rerio. In words: Antidepressant activity in reserpine-induced zebrafish AB depression model assessed as increase in exploratory ability at 0.1 to 1 uM pretreated for 40 mins with reserpine followed by compound addition and measured for 7 days by novel tank test. Format: functional, organism-based. The settings on record: dose 0.1-1 µM, time 7.0 day. In short, it runs like this:
as §1

Data set [9] concerns Mus musculus. Nature of the data set: Antidepressant activity in reserpine-induced ICR mouse model assessed as reduction in weight loss at 10 to 20 mg/kg pretreated with reserpine for 3 days followed by compound addition on 4 to 10 days. The class given is functional, organism-based. The settings on record: dose 10-20 mg/kg, time 6.0 day. In short, it runs like this:
(§2)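 Body weight was recorded daily. OFT: 5 min session scoring distance, speed, rearing and dejection. FST and TST: 6 min, with immobility scored over the last 4 min. Mean ± SD, n = 6; one-way ANOVA and t-test.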

Data set [10] relates to Mus musculus. Nature of the data set: Antidepressant activity in reserpine-induced ICR mouse model assessed as improvement in depression like behavior at 10 mg/kg pretreated with reserpine for 3 days followed by compound addition for 1 week by open field test. The settings on record: time 1.0 weeks. Format: functional, organism-based. In short, it runs like this: as §2

The test system of data set [11] is Mus musculus. Nature of the data set: Antidepressant activity in reserpine-induced ICR mouse model assessed as reduction in immobility time at 10 to 20 mg/kg pretreated with reserpine for 3 days followed by compound addition on day 4 to 10 by tail suspension test. The settings on record: dose 10-20 mg/kg, time 6.0 day. Format: functional, organism-based. In short, it runs like this: as §2

Data set [12] deals with Mus musculus. In words: Antidepressant activity in chronic unpredictable mild stress ICR mouse model assessed as increase in total distance traveled at 10 to 20 mg/kg administered for 2 weeks by open field test. The class given is functional, organism-based. The settings on record: dose 10-20 mg/kg. A digest of the protocol: (§3)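 ICR mice received CUMS for 4 weeks: 11 stressors given randomly twice daily, 42 days in total. OFT: 5 min session scoring distance, speed, rearing and dejection. FST/TST: 6 min, with immobility scored over the last 4 min. Sucrose preference test was also run. Mean ± SD, n = 6.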

Data set [13] relates to Mus musculus. In words: Antidepressant activity in chronic unpredictable mild stress ICR mouse model assessed as reduction in depression-like behavior at 10 mg/kg administered for 2 weeks by open field test. Format: functional, organism-based. In short, it runs like this: as §3
The subject of data set [14] is Mus musculus. Nature of the data set: Antidepressant activity in chronic unpredictable mild stress ICR mouse model assessed as decrease in immobility time at 10 to 20 mg/kg measured after 2 weeks by forced swimming test. The class given is functional, organism-based. The settings on record: dose 10-20 mg/kg. A digest of the protocol:
as §3

The nature of data set [15]: Toxicity in mouse assessed as toxic effect on lung at 10 to 20 mg/kg by H and E staining based assay. The conditions noted are these: in vivo, dose 10-20 mg/kg. The class given is organism-based. A digest of the protocol:
(§4)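 Mice given compound at 10 or 20 mg/kg, with fluoxetine 20 mg/kg as comparator. Paraffin tissue sections of 4 μm were cut. Staining: hematoxylin 5 min, 75% HCl-ethanol differentiation 30 s, eosin 2 min. Organs (liver, kidney, lung, heart, spleen) examined at ×400; hippocampus (CA1, CA3, DG) at ×200.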

Data set [16] is described as follows: Toxicity in mouse assessed as toxic effect on spleen at 10 to 20 mg/kg by H and E staining based assay. The class given is organism-based. The settings on record: in vivo, dose 10-20 mg/kg. A digest of the protocol: as §4
A short description of data set [17]: AUC(0 to infinity) in Sprague-Dawley rat at 2 mg/kg, iv measured upto 1440 mins by LC-MS/MS analysis. Format: ADME, organism-based. Also on record: dose 2 mg/kg, time < 1440 min, route iv. The settings on record: in vivo.
Data set [18] is described as follows: AUC(0 to infinity) in Sprague-Dawley rat at 10 mg/kg, IG measured upto 1440 mins by LC-MS/MS analysis. The class given is ADME, organism-based. Also on record: time < 1440 min, dose 10 mg/kg, route ig. The settings on record: in vivo, po.
A short description of data set [19]: MRT infinity in Sprague-Dawley rat at 2 mg/kg, iv measured upto 1440 mins by LC-MS/MS analysis. The class given is ADME, organism-based. The conditions noted are these: in vivo.
Data set [20] can be described thus: Cmax in Sprague-Dawley rat at 10 mg/kg, IG measured upto 1440 mins by LC-MS/MS analysis. Format: ADME, organism-based. Also on record: time < 1440 min, dose 10 mg/kg, route ig. The conditions noted are these: in vivo, po.
A short description of data set [21]: Tmax in Sprague-Dawley rat at 2 mg/kg, iv measured upto 1440 mins by LC-MS/MS analysis. Format: ADME, organism-based. The settings on record: in vivo.
Data set [22] can be described thus: Tmax in Sprague-Dawley rat at 10 mg/kg, IG measured upto 1440 mins by LC-MS/MS analysis. Format: ADME, organism-based. The settings on record: in vivo, po.
Data set [23] is described as follows: Bioavailability in Sprague-Dawley rat at 2 mg/kg, iv measured upto 1440 mins by LC-MS/MS analysis. Format: ADME, organism-based. The settings on record: in vivo.

Calls of active or inactive are those of the source. The rule behind the calls is not given here. Where only a bound is given, the exact number is not on record here.

`O=C1c2ccccc2-c2nccc3cc(OCCCCCN4CCN(c5ccccc5F)CC4)cc1c23`: the Ratio IC50 in data set [1] is 262. Also, the IC50 at 48 h in data set [2] is > 10 µM. Further, the outcome in data set [3], in data set [4], in data set [5], in data set [6], in data set [7] and in [8] was Active. The outcome in [9], in data set [10], in [11], in data set [12], in data set [13] and in data set [14] was Active. The Activity result in data set [15] and in data set [16] was “Non-Toxic” in each case. Moreover, the AUC(0-inf) in [17] came to 2320 ng·h/mL; in data set [18], 504 ng·h/mL. For the same molecule, the MRT inf in data set [19] was found to be 4.19 h. This molecule yielded a Cmax in data set [20] of 99.7 ng/mL. For the same molecule, the Tmax in data set [21] worked out at 4.8 min; in data set [22] it was 1.33 h. In [23], this molecule showed a bioavailability of 4.4%.

The IC50 is the concentration that gives 50% inhibition. For orientation: AUC(0-inf) means total exposure, with the tail of the curve extrapolated. The MRT inf is the average time that molecules of a dose stay in the body. What is called Cmax is the highest concentration seen after dosing. In general, Tmax refers to the time at which the peak concentration occurs. The term bioavailability denotes the share of a dose that reaches the circulation, judged against a reference dose that is usually intravenous. A higher bioavailability goes with much systemic uptake.
